By pIC50 is commonly meant the negative decadic logarithm of the IC50, by convention in mol/L. High values mean a low IC50, low ones a high IC50.

Data on twelve molecules can be found in ChEMBL document CHEMBL3758120, “Synthesis and Mechanism Studies of 1,3-Benzoazolyl Substituted Pyrrolo[2,3-b]pyrazine Derivatives as Nonintercalative Topoisomerase II Catalytic Inhibitors” (J Med Chem, 2016).

Assay [1] concerns K562. Nature of the assay: Antiproliferative activity against human K562 cells after 48 hrs by MTT assay. It counts as functional, cell-based. As to conditions: K562, 48 h. In a few lines:
(§1)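 Cells seeded at 5000 per well and left overnight, then exposed to increasing concentrations (0-50 μM) for 48 h. […] HL-60/MX2 is a mitoxantrone-selected HL-60 derivative with reduced Topo IIα/β.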
In general terms: Formazan colour is commonly taken as a measure of viable cells.

Assay [2] concerns HeLa. The assay is described as follows: Antiproliferative activity against human HeLa cells after 48 hrs by MTT assay. It is filed as functional, cell-based. In a few lines: as §1
Assay [3] concerns A549. The assay is described as follows: Antiproliferative activity against human A549 cells after 48 hrs by MTT assay. It is filed as functional, cell-based. As to conditions: A549, 48 h. The essentials: as §1
Assay [4] concerns HL-60. The assay is described as follows: Resistance index, ratio of IC50 for human HL60/MX2 cells to IC50 for HL60 cells. It counts as functional. In a few lines: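 Resistance index calculated as MTT-derived IC50 (48 h exposure, 0-50 μM, A570 readout) in HL-60/MX2 divided by IC50 in parental HL-60.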
Assay [5] relates to Raji. Nature of the assay: Antiproliferative activity against human Raji cells after 48 hrs by MTT assay. It is filed as functional, cell-based. In a few lines: as §1
Assay [6] can be described thus: Antiproliferative activity against human HL60/MX2 cells after 48 hrs by MTT assay. It is filed as functional, cell-based. Conditions: HL60/MX2, 48 h. In a few lines: as §1
Assay [7] concerns HEK293. Nature of the assay: Cytotoxicity against HEK293 cells after 48 hrs by MTT assay. It is filed as cell-based. As to conditions: Homo sapiens, HEK293, 48 h.
Assay [8] is described as follows: Antiproliferative activity against human HL60 cells after 48 hrs by MTT assay. It counts as functional, cell-based. Conditions: HL-60, 48 h. The essentials:
as §1

The nature of assay [9]: Antiproliferative activity against human MDA-MB-201 cells after 48 hrs by MTT assay. It is filed as functional, cell-based. The essentials:
as §1

For assay [10], the target named is T1, DNA topoisomerase 2-alpha (Homo sapiens, UniProt P11388). Nature of the assay: Inhibition of purified human topoisomerase 2-mediated relaxation of supercoiled pBR322 DNA at 20 uM incubated for 30 mins by agarose gel electrophoresis. The essentials: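 Reactions contained 0.2 μg supercoiled pBR322 in 50 mM Tris-HCl pH 8.0, 150 mM NaCl, 10 mM MgCl2, 0.5 mM DTT, 30 μg/ml BSA, normally 2 mM ATP (1, 2 or 4 mM in ATP-competition runs). Started with 1 U human Topo II, 30 min at 37 °C, stopped with sarcosyl buffer, run on 1% agarose 1.5 h at 75 V, gel-stained and imaged under UV.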

Assay [11] concerns Escherichia coli. The assay is described as follows: Binding affinity to Escherichia coli pBR322 DNA assessed as intercalation of pBR322 DNA at 0.1 to 100 uM by fluorescence based ethidium bromide displacement assay. The essentials: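 Increasing concentrations added to 20 nM pBR322 plasmid with 2.5 μM ethidium bromide in 10 mM HEPES pH 7.9, 100 mM KCl, 5 mM MgCl2, 0.1 mM EDTA. Fluorescence emission spectra recorded (excitation 510 nm, emission max 595 nm) at each concentration; mAMSA used as intercalating reference.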

For assay [12], the target named is T2, DNA topoisomerase 1 (Homo sapiens) (UniProt P11387).
T2 sequence (whole entry): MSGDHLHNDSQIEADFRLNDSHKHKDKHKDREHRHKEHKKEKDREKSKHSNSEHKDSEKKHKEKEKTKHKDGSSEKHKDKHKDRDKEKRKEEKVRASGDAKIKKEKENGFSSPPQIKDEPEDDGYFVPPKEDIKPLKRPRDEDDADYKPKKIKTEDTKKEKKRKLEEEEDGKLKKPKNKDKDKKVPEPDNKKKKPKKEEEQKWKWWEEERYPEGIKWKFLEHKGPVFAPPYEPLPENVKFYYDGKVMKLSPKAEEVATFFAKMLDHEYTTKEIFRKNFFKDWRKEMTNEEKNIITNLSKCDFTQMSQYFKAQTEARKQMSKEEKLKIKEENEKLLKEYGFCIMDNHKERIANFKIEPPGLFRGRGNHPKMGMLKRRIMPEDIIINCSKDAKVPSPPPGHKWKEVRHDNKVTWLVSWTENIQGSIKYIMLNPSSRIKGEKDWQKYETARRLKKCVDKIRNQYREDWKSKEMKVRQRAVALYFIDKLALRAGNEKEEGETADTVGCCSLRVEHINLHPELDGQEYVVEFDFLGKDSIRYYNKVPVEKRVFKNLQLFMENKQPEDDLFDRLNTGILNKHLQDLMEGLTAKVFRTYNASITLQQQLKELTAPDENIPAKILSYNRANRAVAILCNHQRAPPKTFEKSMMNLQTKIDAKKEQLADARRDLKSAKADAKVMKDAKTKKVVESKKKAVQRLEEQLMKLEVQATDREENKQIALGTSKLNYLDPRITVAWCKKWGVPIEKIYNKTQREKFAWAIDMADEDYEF
The assay is described as follows: Inhibition of recombinant human topoisomerase 1-mediated relaxation of supercoiled pBR322 DNA at 50 uM incubated for 30 mins by agarose gel electrophoresis. The essentials: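 Supercoiled pBR322 relaxed by Topo I with compound, incubated 30 min at 37 °C, stopped with 1% SDS dye, run on 1% agarose 1 h at 90 V in TAE, stained and imaged under UV; camptothecin as reference.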

Assay [13] has as its target T1, DNA topoisomerase 2-alpha. Conditions: 100 uM.
Assay [14] deals with T1, DNA topoisomerase 2-alpha. As to conditions: HL-60, 10 uM.
Assay [15] deals with T2, DNA topoisomerase 1 (Homo sapiens). As to conditions: 0.6 to 5 uM.

Structures are written as SMILES. pIC50: −log10 of the molar value. Calls of active or inactive are those of the source. No cut-off for these calls is given here.

T1 sequence (P11388 whole entry): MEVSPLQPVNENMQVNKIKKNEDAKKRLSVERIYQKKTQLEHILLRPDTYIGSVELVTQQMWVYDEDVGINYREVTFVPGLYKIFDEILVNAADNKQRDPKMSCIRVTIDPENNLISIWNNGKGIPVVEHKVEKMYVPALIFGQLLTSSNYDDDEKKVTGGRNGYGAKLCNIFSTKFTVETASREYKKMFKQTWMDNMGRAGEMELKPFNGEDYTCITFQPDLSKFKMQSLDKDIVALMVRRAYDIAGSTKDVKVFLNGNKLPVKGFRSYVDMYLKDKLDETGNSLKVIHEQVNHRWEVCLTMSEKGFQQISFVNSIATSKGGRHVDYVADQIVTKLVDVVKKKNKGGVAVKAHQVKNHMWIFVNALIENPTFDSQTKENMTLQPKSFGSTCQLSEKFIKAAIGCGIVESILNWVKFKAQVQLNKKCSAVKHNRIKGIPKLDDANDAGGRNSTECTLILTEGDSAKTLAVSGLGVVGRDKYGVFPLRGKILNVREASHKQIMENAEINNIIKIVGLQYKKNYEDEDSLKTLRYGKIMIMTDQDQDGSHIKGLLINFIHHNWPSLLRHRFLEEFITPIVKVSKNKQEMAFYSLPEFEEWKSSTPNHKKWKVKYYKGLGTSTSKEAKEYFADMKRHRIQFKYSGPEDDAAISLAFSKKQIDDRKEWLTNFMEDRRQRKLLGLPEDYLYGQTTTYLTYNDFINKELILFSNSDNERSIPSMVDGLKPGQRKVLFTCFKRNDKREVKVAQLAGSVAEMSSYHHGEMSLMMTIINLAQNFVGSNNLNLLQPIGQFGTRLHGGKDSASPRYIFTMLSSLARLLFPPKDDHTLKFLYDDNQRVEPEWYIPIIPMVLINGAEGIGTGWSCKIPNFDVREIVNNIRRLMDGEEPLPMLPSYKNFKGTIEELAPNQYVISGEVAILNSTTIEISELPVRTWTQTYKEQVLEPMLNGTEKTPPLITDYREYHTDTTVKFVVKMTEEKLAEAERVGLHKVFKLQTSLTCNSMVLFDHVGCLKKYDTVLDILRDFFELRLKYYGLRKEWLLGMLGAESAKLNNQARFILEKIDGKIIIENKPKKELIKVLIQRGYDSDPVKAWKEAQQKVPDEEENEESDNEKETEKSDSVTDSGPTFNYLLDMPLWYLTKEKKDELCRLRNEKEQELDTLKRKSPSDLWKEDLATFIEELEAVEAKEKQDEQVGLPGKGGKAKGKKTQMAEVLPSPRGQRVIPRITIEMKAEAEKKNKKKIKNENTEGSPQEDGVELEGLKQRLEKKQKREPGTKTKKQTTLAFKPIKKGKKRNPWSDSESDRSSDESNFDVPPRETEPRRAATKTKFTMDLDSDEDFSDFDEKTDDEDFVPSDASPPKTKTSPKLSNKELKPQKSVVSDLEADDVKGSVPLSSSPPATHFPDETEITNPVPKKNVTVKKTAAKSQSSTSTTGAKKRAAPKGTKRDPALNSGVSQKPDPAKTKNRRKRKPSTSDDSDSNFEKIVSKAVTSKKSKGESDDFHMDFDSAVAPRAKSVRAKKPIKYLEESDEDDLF

Turning to `CN(C)CCCCn1c(N)c(-c2nc3ccccc3n2C)c2nc(C#N)c(C#N)nc21`, the pIC50 was 5.84 in assay [1]; 6.34 in assay [2]; 5.21 in assay [3]; 6.49 in [5]; 5.59 in assay [6]; 5.41 in assay [7]. Further, the negative logarithm of the IC50 (pIC50) in assay [8] was 6.13; in [9], 5.75. In [4], the “Ratio IC50” value was determined as 3.5. Besides, the inhibition result in [10] is “Active”.

In the case of `COc1cc(NS(C)(=O)=O)ccc1Nc1c2ccccc2nc2ccccc12`, the inhibition entry in [11] is “Active”.

With `CN(C)CCCCn1c(N)c(-c2nc3ccccc3o2)c2nc(C#N)c(C#N)nc21`, the negative logarithm of the IC50 (pIC50) in assay [1] was 5.86; in assay [2] it was 5.71; in assay [3], 5.26; in assay [5] it was 5.04; in [6] it was 6.02; in assay [7] it was 5.20. Moreover, the negative logarithm of the IC50 (pIC50) in assay [8] is 6.19; in assay [9] it was 5.21. For the same molecule, the “Ratio IC50” value in assay [4] is 1.5. Further, in [10], the inhibition result is “Active”.

Turning to `CN(C)CCCn1c(N)c(-c2nc3ccccc3o2)c2nc(C#N)c(C#N)nc21`, the pIC50 is 5.23 in [1]; 4.95 in assay [2]; 5.14 in assay [3]; 5.71 in assay [5]; 5.88 in [6]; 5.23 in assay [7]. Also, the pIC50 in assay [8] was 6.41; in assay [9], 5.25. Also, the “Ratio IC50” value in assay [4] was 3.3. Further, the inhibition result in assay [10] was “Active”.

As for `CCN(CC)CCCn1c(N)c(-c2nc3ccccc3[nH]2)c2nc(C#N)c(C#N)nc21`, the negative-log IC50 (pIC50) is 5.74 in [1]; 5.50 in assay [2]; 4.60 in assay [3]; 5.73 in assay [5]; 5.74 in assay [6]; 5.10 in [7]. Also, the negative-log IC50 (pIC50) in assay [8] is 6.14; in assay [9], 4.54. The “Ratio IC50” value in [4] is 2.5. The inhibition result in assay [10] was “Active”. In addition, in assay [12], the inhibition result is “inactive”.

In the case of `CCN(CC)CCCn1c(N)c(-c2nc3ccccc3n2C)c2nc(C#N)c(C#N)nc21`, the pIC50 in [1] was 5.49; in [2], 4.91; in assay [3], 4.97; in assay [5], 5.65; in assay [6], 5.35; in assay [7], 5.14. For the same molecule, the pIC50 was 5.55 in [8] and 5.17 in assay [9]. Besides, in assay [4], the “Ratio IC50” value was determined as 1.6. In [10], the inhibition result is “Active”.

On to `CCN(CC)CCCCn1c(N)c(-c2nc3ccccc3o2)c2nc(C#N)c(C#N)nc21`, for which the pIC50 was 5.70 in assay [1]; 5.19 in assay [2]; 5.03 in assay [3]; 5.58 in assay [5]; 5.76 in [6]; 5.40 in assay [7]. For the same molecule, the pIC50 in assay [8] was 6.35; in assay [9], 5.57. The “Ratio IC50” value in assay [4] stood at 3.8. Further, the inhibition result in assay [10] was “Active”.

Regarding `CN(C)CCCn1c(N)c(-c2nc3ccccc3s2)c2nc(C#N)c(C#N)nc21`, the pIC50 in [1] was 5.74; in [2], 6.14; in assay [3], 5.05; in [5], 5.52; in assay [6], 5.88; in [7], 5.37. Also, the pIC50 in assay [8] is 6.29; in assay [9], 5.53. The “Ratio IC50” value in assay [4] is 2.5. The inhibition result in [10] was “Active”.

With `CN(C)CCCn1c(N)c(-c2nc3ccccc3[nH]2)c2nc(C#N)c(C#N)nc21`, the negative-log IC50 (pIC50) in assay [1] is 5.76; in assay [2], 4.59; in [3] it was 4.98; in assay [5], 5.91; in assay [6] it was 5.62; in [7], 5.08. The pIC50 in assay [8] is 6.06; in assay [9] it was 5.74. The “Ratio IC50” value in assay [4] stood at 2.7. In addition, in assay [10], the inhibition result is “Active”. For the same molecule, the inhibition entry in assay [12] was “inactive”.

On to `COc1cc([C@@H]2c3cc4c(cc3[C@@H](O[C@@H]3O[C@@H]5CO[C@@H](C)O[C@H]5[C@H](O)[C@H]3O)[C@H]3COC(=O)[C@H]23)OCO4)cc(OC)c1O` [ETOPOSIDE], for which the pIC50 in assay [1] is 6.29; in assay [2] it was 4.49; in [3] it was 5.17; in [5], 5.77; in assay [6] it was 5.04; in assay [7], 6.16. Also, the negative-log IC50 (pIC50) in assay [8] is 6.80; in [9], 4.50. Moreover, in assay [4], the “Ratio IC50” value worked out at 56.4. Besides, the inhibition entry in [13], in assay [14], in assay [10] and in assay [15] was “Active” each time.

With `CN(C)CCCCn1c(-c2c(N)n(C)c3nc(C#N)c(C#N)nc23)nc2ccccc21`, the pIC50 in assay [1] is 4.95; in assay [2], 4.99; in [3], 4.95; in assay [5], 5.97; in assay [6], 5.55; in assay [7] it was 5.15. The results for the pIC50 in assay [8] and in assay [9] were 5.64 and 5.19, respectively. Further, the “Ratio IC50” value in assay [4] is on record as 1.2. The inhibition result in assay [10] is “Active”.

For the molecule `CN(C)CCCCn1c(N)c(-c2nc3ccccc3s2)c2nc(C#N)c(C#N)nc21`, the pIC50 is 5.88 in assay [1]; 4.73 in [2]; 4.45 in assay [3]; 4.99 in assay [5]; 5.67 in assay [6]; 5.27 in assay [7]. Further, the figures for the pIC50 in [8] and in assay [9] were 6.08 and 5.56, respectively. Moreover, the “Ratio IC50” value in [4] is 2.6. Besides, in assay [10], the inhibition result was “Active”.
